From PubChem BioAssay
T cruzi repl = blocks replication of Trypanosoma cruzi. inhibition, % (concentration not given with the values). 300,000 compounds, 1.4% hits. T. cruzi beta-gal in NIH3T3, luminescence, 90 h;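 active = mean inhibition across valid replicates above about 55%, limit read from the data; inconclusive = mean below that limit but half or more replicates reach it; inactive = mean below it, under half of replicates reach it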;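 also: signal also drops with host cell toxicity which is not excluded here; 0% = plate median of DMSO wells and 100% = zero luminescence signal; higher percent means less beta-gal luminescence so fewer parasites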
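compound dosing = single 50 nL compound addition per well in DMSO | material = NIH/3T3 host cells with β-galactosidase reporter T. cruzi | input = 5,000 host fibroblasts per well | timing = ≥90 h infection period, 3 h prior cell attachment | read-out basis = percent inhibition of parasite-derived β-gal signal | detection = GalScreen β-gal luminescence, detergent lysis, 60 min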
Efflux pump inh = blocks antifungal efflux pumps in multiplex yeast assay | 330,000 compounds, 0.44% hits | inhibition, % at 10 µM | AID 485275 | S. cerevisiae Candida pump triplex, Nile Red efflux;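 active = plate passing quality check with inhibition over a set limit, or well fluorescence over plate mean plus 4 SD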;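 also: Nile Red retained in pooled yeast measured as flow cytometry median fluorescence; 0% = buffer negative control and 100% = Enniatin B positive control; higher means more Nile Red kept so more efflux inhibition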
HDAC3 inh = human HDAC3 inhibition; O15379; recombinant HDAC3, fluorogenic peptide/trypsin coupled, fluorescence; 320,000 compounds, 0.15% hits; inhibition, % at 8.3 µM; in the data active = inhibition above about 26%, passing the limit was not always enough; inconclusive = no clear call, values can overlap the other calls
Target sequence (O15379 whole entry, looked up): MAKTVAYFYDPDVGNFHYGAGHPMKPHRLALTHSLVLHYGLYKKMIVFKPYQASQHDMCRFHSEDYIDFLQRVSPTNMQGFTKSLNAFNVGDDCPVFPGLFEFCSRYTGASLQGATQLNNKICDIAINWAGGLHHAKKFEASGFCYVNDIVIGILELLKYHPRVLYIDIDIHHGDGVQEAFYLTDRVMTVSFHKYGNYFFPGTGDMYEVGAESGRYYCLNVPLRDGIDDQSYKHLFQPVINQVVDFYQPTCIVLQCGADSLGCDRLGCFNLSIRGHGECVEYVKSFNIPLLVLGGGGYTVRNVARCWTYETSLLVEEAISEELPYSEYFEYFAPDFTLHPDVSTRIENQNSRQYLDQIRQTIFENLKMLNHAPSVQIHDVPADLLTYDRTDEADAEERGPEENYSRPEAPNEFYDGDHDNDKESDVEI
PolyA inhibitor = inhibitors of polyadenylation in S. cerevisiae; S. cerevisiae SKY197-pL101 polyadenylation reporter, beta-gal luminescence; efflux-impaired pdr1/pdr3 knockout yeast; score 100 = 6 SD above DMSO; activity score, % at 12 µM; 300,000 compounds, 0.02% hits; AID 1875;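 active = lowest replicate activity score at least 50, where 100 means six control SD above control mean; inconclusive = lowest score under 50 but half or more replicates reach 50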;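 also: yeast exposed to compound for 9 h at 30 °C; higher score means more reporter readthrough which indicates perturbed polyadenylation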
AI-2 QS modul = Vibrio harveyi AI-2 quorum sensing modulation; Vibrio harveyi JMH597 AI-2 luminescence/OD600 ratio, 9 h; hits give low values; strain lacks LuxN and CqsS sensors; 0 = neutral-control median; activity change, % at 7.5 µM; 300,000 compounds, 0.4% hits; AID 2094; in the data active = activity change below about -75%, passing the limit was not always enough; inconclusive = no clear call, values can overlap the other calls;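 also: luminescence divided by OD600 gain over 9 h not by final OD600 alone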
* = called active by the depositor. Only some compounds are listed: those with a hit (about 2.2% of all), similar ones and a draw of the others.

Screening CC1CCC(=O)N(CCC#N)CC1 (stereo not drawn) returned T cruzi repl -10.3, Efflux pump inh 0.1, HDAC3 inh -2.3, PolyA inhibitor -9.9 and AI-2 QS modul 12.8.
For Cc1ccc(Cl)c(OCC(=O)Nc2cc(S(=O)(=O)N3CCOCC3)ccc2N2CCCC2)c1 the results were T cruzi repl 15.1, Efflux pump inh 0.6, HDAC3 inh 4.7, PolyA inhibitor 2.6 and AI-2 QS modul 28.2.
CCOc1cc(C2CC(=O)N3CN(C4CCCCC4)CSC3=C2C#N)ccc1O (stereo not drawn) was read as T cruzi repl -2.8, Efflux pump inh -0.1, HDAC3 inh inconclusive, PolyA inhibitor -18.0 and AI-2 QS modul 21.7.
COC(=O)C1=C(Nc2cc(Cl)cc(Cl)c2)CSC1 was read as T cruzi repl 2.8, Efflux pump inh 0.4, HDAC3 inh -2.0, PolyA inhibitor 1.4 and AI-2 QS modul 0.8.
CC(C)N1CCN(Cc2cccn2-c2nccs2)CC1CCO (stereo not drawn) was read as T cruzi repl 14.1, Efflux pump inh 0.1, HDAC3 inh 1.7, PolyA inhibitor 4.2 and AI-2 QS modul 31.6.
Screening COc1ccc(NC(=O)CCN2CCN(C/C=C/c3ccccc3)CC2)cc1 returned T cruzi repl 56.6*, Efflux pump inh 0.1, HDAC3 inh -1.1, PolyA inhibitor -6.6 and AI-2 QS modul 3.2.
O=C(Nc1cccc2ccccc12)c1ccc([N+](=O)[O-])s1 was read as T cruzi repl 57.3*, Efflux pump inh -0.1, HDAC3 inh 1.2, PolyA inhibitor 4.3 and AI-2 QS modul 17.6.
For CC(NCC(O)COC1CCC(C(C)(C)C)CC1)c1ccccc1 (stereo not drawn) the results were T cruzi repl 74.9*, Efflux pump inh 0.1, HDAC3 inh -17.0, PolyA inhibitor -50.9 and AI-2 QS modul 35.0.
`Cc1ccc(CNC(=O)c2ccc3c(=O)c(O)c(-c4ccc(C)cc4)[nH]c3c2)cc1` gave T cruzi repl 60.3*, Efflux pump inh -0.2, HDAC3 inh -1.6, PolyA inhibitor -0.1 and AI-2 QS modul 10.3.
CC(=O)c1ccc(NC(=O)CCS(=O)(=O)c2ccc3c(c2)n(C)c(=O)c(=O)n3C)cc1 was read as T cruzi repl -16.7, Efflux pump inh -0.1, HDAC3 inh 0.4, PolyA inhibitor 7.6 and AI-2 QS modul 16.0.
Screening CC1CCCCC1NC(=O)CN1C(=O)NC(Cc2ccccc2)(Cc2ccccc2)C1=O (stereo not drawn) returned T cruzi repl -0.9, Efflux pump inh -0.1, HDAC3 inh -6.0, PolyA inhibitor -18.9 and AI-2 QS modul 23.2.
COc1cc(C(=O)Oc2cc(N)n(S(=O)(=O)c3ccc(F)cc3)n2)cc(OC)c1OC was read as T cruzi repl -13.0, Efflux pump inh -0.1, HDAC3 inh 6.9, PolyA inhibitor -13.4 and AI-2 QS modul 39.5.
CCOc1ccccc1N(CC(=O)NC1CCCC1)S(=O)(=O)c1ccc(C)cc1 was read as T cruzi repl 12.4, Efflux pump inh 0.2, HDAC3 inh 0.3, PolyA inhibitor -4.1 and AI-2 QS modul 19.4.
`c1ccc(-c2csc(Nc3ncccn3)n2)cc1` gave T cruzi repl -18.3, Efflux pump inh -0.1, HDAC3 inh 1.6, PolyA inhibitor 5.4 and AI-2 QS modul 20.3.
`COC(=O)Nc1ccc2c(c1)N(C(=O)CCCl)c1ccccc1S2` gave T cruzi repl 44.3, Efflux pump inh 0.1, HDAC3 inh 3.7, PolyA inhibitor -22.9 and AI-2 QS modul 4.7.
COc1ccc(S(=O)(=O)n2nc(OC(=O)c3ccco3)cc2N)cc1 was read as T cruzi repl -14.8, Efflux pump inh -0.1, HDAC3 inh 71.2*, PolyA inhibitor 5.9 and AI-2 QS modul 20.4.
For CCn1c(C)cc(/C=C2\NC(=O)N(Cc3ccc(Cl)cc3)C2=O)c1C the results were T cruzi repl 55.4*, Efflux pump inh -0.1, HDAC3 inh -5.2, PolyA inhibitor 2.2 and AI-2 QS modul 19.7.
`O=C(CSc1nnc(SCc2cccc3ccccc23)s1)c1ccc2c(c1)OCO2` gave T cruzi repl 7.4, Efflux pump inh -0.1, HDAC3 inh 37.5* and AI-2 QS modul -1.5.
O=C(NC1CCSc2ccccc21)c1cccc([N+](=O)[O-])c1 (stereo not drawn) was read as T cruzi repl 1.5, Efflux pump inh 0.1, HDAC3 inh 0.5, PolyA inhibitor 6.1 and AI-2 QS modul -7.9.
O=c1c2ccccc2[nH]c(=S)n1CCCN1CCN(c2ccccc2)CC1 was read as T cruzi repl 57.8*, Efflux pump inh 0.0, HDAC3 inh 3.7, PolyA inhibitor -3.8 and AI-2 QS modul 11.3.
Screening NC(=O)c1ccc(OCC(F)(F)C(F)(F)C(F)(F)C(F)(F)C(F)(F)C(F)F)cc1 returned T cruzi repl 2.6, Efflux pump inh 0.0, HDAC3 inh 30.9*, PolyA inhibitor 2.2 and AI-2 QS modul 6.8.
`CC1CCN(C(=O)COC(=O)C2CCN(S(=O)(=O)c3ccc4c(c3)OCCO4)CC2)CC1` gave T cruzi repl 0.8, Efflux pump inh 0.0, HDAC3 inh -6.3, PolyA inhibitor 1.4 and AI-2 QS modul 19.0.
O=C(c1ccc(Cl)cc1)C1CCCN(Cc2cnn(-c3ccccc3)c2)C1 (stereo not drawn) was read as T cruzi repl 61.1*, Efflux pump inh 0.1, HDAC3 inh 9.1, PolyA inhibitor -6.3 and AI-2 QS modul 19.0.
COc1cccc(Oc2nc(-c3ccncc3)nc3ccccc23)c1 was read as T cruzi repl 55.2*, Efflux pump inh 0.0, HDAC3 inh 11.2, PolyA inhibitor -12.2 and AI-2 QS modul 19.8.
CN1CCC(NC(=O)Nc2ccc(Br)cc2)CC1 was read as T cruzi repl 61.4*, Efflux pump inh -0.1, HDAC3 inh -0.1, PolyA inhibitor 16.8 and AI-2 QS modul 16.1.
`COc1ccccc1N1CCN(Cc2cc(Br)c(O)c3ncccc23)CC1` gave T cruzi repl 59.2*, Efflux pump inh 0.3, HDAC3 inh 8.4, PolyA inhibitor 3.0 and AI-2 QS modul -24.0.
`COCc1cc(CN2CCCC2)c(O)c2ncccc12` gave T cruzi repl 64.3*, Efflux pump inh -0.1, HDAC3 inh 1.4, PolyA inhibitor -8.1 and AI-2 QS modul 18.0.
COc1cccc(C(=O)Nc2nnc(-c3cccs3)o2)c1 was read as T cruzi repl -24.5, Efflux pump inh -0.2, HDAC3 inh -0.7, PolyA inhibitor inconclusive and AI-2 QS modul -84.0*.
`Cc1nn(S(=O)(=O)c2ccc([N+](=O)[O-])cc2)c(C)c1Sc1ccccc1` gave T cruzi repl 64.3*, Efflux pump inh 0.1, HDAC3 inh -1.6, PolyA inhibitor -4.8 and AI-2 QS modul 21.5.
O=C(Nc1cc(Oc2ccccc2)cc([N+](=O)[O-])c1)C12CC3CC(C1)CC(n1cnc(Cl)n1)(C3)C2 was read as T cruzi repl 61.7*, Efflux pump inh -0.1, HDAC3 inh 2.5, PolyA inhibitor 4.2 and AI-2 QS modul 16.2.
